Reference: ChEMBL document CHEMBL3232983, “Discovery of 2-iminobenzimidazoles as potent hepatitis C virus inhibitors with a novel mechanism of action” (Eur J Med Chem, 2014)
The source made the active and inactive calls. The rule behind the calls is not given here.

Legend:
Hepatitis C virus [1] = assay: Antiviral activity against cell culture derived Hepatitis C virus expressing NS5A-GFP fusion protein infected in human HuH7 cells assessed as infection rate preincubated for 2 hrs followed by viral inoculation measured after 72 hrs by HTS assay; assay type: functional, organism-based, Hepacivirus hominis; conditions: Huh-7
Outline: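 Naïve Huh-7 cells were exposed to serially diluted compound and inoculated with cell-culture-adapted HCVcc 2 h later. Infection rate was read at 72 h post-infection. EC50 came from 10-point dose-response curves run in duplicate with quadruplicate measurements, fitted by non-linear regression.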

[2] = Cytotoxicity against human HuH7 cells after 72 hrs by Hoechst 33342 staining-based confocal microscopic analysis; assay type: cell-based, Huh-7
Outline: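 Naïve Huh-7 cells in the HCVcc format were compound-treated for 2 h, then infected. Cytotoxicity was determined at 72 h post-infection. CC50 came from 10-point dose-response curves in duplicate with quadruplicate measurements, fitted by non-linear regression.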

[3] = Half life in human liver microsomes at 2 uM; assay type: ADME
Outline: (§1)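 Compound at 2 µM final (0.02% DMSO) was incubated with 0.5 mg/mL liver microsomes in potassium phosphate buffer. Human microsomes were a mixed-gender pool of 200 donors; rat microsomes were from males. Half-life is reported in minutes.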

[4] = Selectivity index, ratio of CC50 for human HuH7 cells to EC50 for cell culture derived Hepatitis C virus; assay type: toxicity, cell-based, Huh-7; conditions: read-out: Ratio CC50/EC50
Outline: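 SI is CC50/EC50. Both values come from the same HCVcc assay in naïve Huh-7 cells: compound added 2 h before HCVcc inoculation, infection and cytotoxicity read at 72 h. Each was derived from 10-point dose-response curves in duplicate with quadruplicate measurements.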

[5] = Half life in rat liver microsomes at 2 uM; assay type: ADME; outline: as §1
Hepatitis C virus [6] = assay: Antiviral activity against Hepatitis C virus infected in human HuH7.5 cells assessed as inhibition of viral RNA replication after 72 hrs; assay type: functional, organism-based; conditions: Hepacivirus hominis; Huh-7
Outline: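 Transiently transfected Huh-7.5 producer cells carrying full-length HCV RNA genomes were plated and left overnight at 37 °C. They were then treated with increasing compound concentrations at 37 °C for 48 h and washed. Viral RNA replication and cytotoxicity in the producer cells were read at 72 h post compound treatment. Data were normalized to the 1% DMSO control, set as 0% inhibition.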

Hepatitis C virus [7] = assay: Antiviral activity against Hepatitis C virus infected in human HuH7.5 cells assessed as reduction of secreted infectious viral particles incubated for 48 hrs followed by compound washout measured after 24 hrs; assay type: functional, organism-based; conditions: Hepacivirus hominis; Huh-7
Outline: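 Supernatant-transfer (late-stage) assay. Transfected Huh-7.5 producer cells were treated with serially diluted compound at 37 °C for 48 h, then washed. Supernatant was collected 24 h after the wash, clarified by centrifugation and put onto naïve Huh-7 target cells. HCV RNA replication in the target cells was read at 72 h post inoculation and normalized to the 1% DMSO control (0% inhibition).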

Hepatitis C virus [8] = assay: Antiviral activity against Hepatitis C virus pseudotyped lentiviral particle expressing E1/E2 glycoproteins assessed as inhibition of viral attachment and internalization in human HuH7 cells at 3.3 uM preincubated for 1 hr followed by viral inoculation measured after 72 hrs GFP reporter gene assay; assay type: functional, organism-based; conditions: Hepacivirus hominis, Huh-7
Outline: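 Huh-7 target cells were pretreated with 3.3 µM compound for 1 h. Supernatants were replaced at 12 h. GFP expression was scored by confocal microscopy at 72 h post inoculation and normalized to 1% DMSO. Triplicates with quadruple measurements (n = 12).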

[9] = system: Vesicular stomatitis virus; assay: Antiviral activity against Vesicular stomatitis virus pseudotyped particle expressing glycoproteins assessed as inhibition of viral attachment and internalization in human HuH7 cells at 3.3 uM preincubated for 1 hr followed by viral inoculation measured after 72 hrs GFP reporter gene assay; assay type: functional, organism-based; conditions: Huh-7
Outline: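 Supernatant replaced at 12 h. At 72 h post inoculation, GFP expression was read by confocal microscopy at 20x. Data normalized to 1% DMSO control (0% inhibition). Triplicates with quadruple measurements (n = 12).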

Structure (SMILES) | EC50 (Hepatitis C virus [1]) | CC50 at 72 h [2] | half-life at 2 µM [3] | selectivity ratio [4] | half-life at 2 µM [5] | inhibition (Hepatitis C virus [6]) | Activity (Hepatitis C virus [7]) | inhibition (Hepatitis C virus [8]) | inhibition [9]
Br.Cn1c(=N)n(CCOc2ccc(Cl)cc2)c2ccc(Cl)cc21 | 0.011 µM | 4.1 µM | > 1 h | 373 | > 1 h | – | – | – | –
CCc1ccc(OCCn2c(=N)n(C)c3ccccc32)cc1 | 0.05 µM | 8.9 µM | – | 178 | – | – | – | – | –
Br.Cn1c(=N)n(CCOc2ccc(Cl)cc2)c2cccc(Cl)c21 | 0.0033 µM | 1.5 µM | > 1 h | 455 | > 1 h | – | – | – | –
Cn1c(=N)n(CCOc2ccc(-c3ccccc3)cc2)c2ccccc21 | 0.2 µM | 3.4 µM | – | 17 | – | – | – | – | –
Cn1c(=N)n(Cc2ccc(-c3ccccc3)cc2)c2ccccc21 | 0.22 µM | 2.6 µM | – | 11.8 | – | – | – | – | –
CCc1cn2c3ccccc3n(CCOc3ccc(Cl)cc3)c2n1 | 6 µM | 20 µM | – | – | – | – | – | – | –
Cn1c(=N)n(CC(=O)c2ccc(C(C)(C)C)cc2)c2ccccc21 | 0.079 µM | 8.9 µM | – | 113 | – | – | – | – | –
Cn1c(=N)n(CC(=O)c2ccc3ccccc3c2)c2ccccc21 | 0.34 µM | 4.5 µM | – | 13 | – | – | – | – | –
Cn1c(=NC#N)n(CCOc2ccc(Cl)cc2)c2ccc(Cl)c(Cl)c21 | > 20 µM | > 20 µM | – | – | – | – | – | – | –
CCc1ccc(Cn2c(=N)n(C)c3ccccc32)cc1 | 0.46 µM | 5.8 µM | – | 12.6 | – | – | – | – | –
Cn1c(=N)n(CC(=O)c2ccc(Cl)cc2)c2ccccc21 | 0.073 µM | 20 µM | – | 274 | – | – | – | – | –
Br.Cc1ccc2c(c1)n(CCOc1ccc(Cl)cc1)c(=N)n2C | 0.09 µM | 10.6 µM | > 1 h | 118 | 0.3 h | – | – | – | –
Br.Cn1c(=N)n(CCOc2ccc(Cl)cc2)c2c(Cl)cccc21 | 0.0097 µM | 4.3 µM | > 1 h | 443 | 0.623 h | – | – | – | –
Br.Cn1c(=N)n(CCOc2ccc(Cl)cc2)c2ccccc21 | 0.016 µM | 7.6 µM | > 1 h | 475 | 0.225 h | Active | Dose-dependent effect | Active | inactive
Br.Cn1c(=N)n(CCOc2ccc(Cl)cc2)c2cc(Cl)ccc21 | 0.04 µM | 9.84 µM | > 1 h | 246 | > 1 h | – | – | – | –
Nc1nc2ccccc2n1CCOc1ccc(Cl)cc1 | 4 µM | 8.9 µM | – | – | – | – | – | – | –
Cn1c(=N)n(CCOc2ccc(C(C)(C)C)cc2)c2ccccc21 | 0.045 µM | 2.8 µM | – | 62 | – | – | – | – | –
CCC(=O)Cn1c(=N)n(CCOc2ccc(Cl)cc2)c2ccccc21 | 2.3 µM | 8.5 µM | – | – | – | – | – | – | –
Clc1ccc(OCCN2C3=NCCN3c3ccccc32)cc1 | 0.05 µM | 20 µM | – | – | – | – | – | – | –
Cn1c(=N)n(Cc2ccc(C(C)(C)C)cc2)c2ccccc21 | 0.17 µM | 5.9 µM | – | 34.7 | – | – | – | – | –
Br.Cc1ccc2c(c1)n(C)c(=N)n2CCOc1ccc(Cl)cc1 | 0.001 µM | 2.9 µM | > 1 h | 2900 | 0.145 h | – | – | – | –
CCc1ccc(C(=O)Cn2c(=N)n(C)c3ccccc32)cc1 | 0.38 µM | 9.5 µM | – | 25 | – | – | – | – | –
Br.Cc1cccc2c1n(C)c(=N)n2CCOc1ccc(Cl)cc1 | 0.13 µM | 15 µM | > 1 h | 115 | 0.41 h | – | – | – | –
